Assay results reported in ChEMBL document CHEMBL1148728, “Synthesis, biological activity, and crystal structure of potent nonnucleoside inhibitors of HIV-1 reverse transcriptase that retain activity against mutant forms of the enzyme” (J Med Chem, 2007).
The source made the active and inactive calls. The rule behind the calls is not given here.

Key:
[1] = target: Human immunodeficiency virus type 1 reverse transcriptase (Human immunodeficiency virus 1) (UniProt Q72547); assay: Inhibition of HIV1 reverse transcriptase at 1 uM
Outline: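 Wild-type HIV-1 RT enzyme screen with rC-dG template-primer. Percent inhibition is the mean of two experiments, each run in triplicate.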

[2] = Toxicity against CEM cells; format: cell-based; details: human, CEM (CCRF-CEM) cells; read-out: TC50 (the source's name)
[3] = system: Human immunodeficiency virus 1; assay: Antiviral activity against HIV1 infected CEM cells; format: functional, organism-based; details: for EC50: Human immunodeficiency virus 1, CCRF-CEM; for Activity: CCRF-CEM
Outline: (§1)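 Cell-based assay in HIV-1-infected CEM cells, read out as protection from virus-induced cell killing.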

[4] = target: Human immunodeficiency virus type 1 reverse transcriptase (Human immunodeficiency virus 1, UniProt Q72547); assay: Inhibition of HIV1 NL4-3 reverse transcriptase
[5] = system: Human immunodeficiency virus 1; assay: Antiviral activity against wild type HIV1 NL4-3 by cytopathic cell killing assay; format: functional, organism-based; details: Human immunodeficiency virus 1, NL4-3; outline: as §1
[6] = system: Human immunodeficiency virus 1; assay: Antiviral activity against HIV1 with RT L100I mutation by cytopathic cell killing assay; format: functional, organism-based
[7] = system: Human immunodeficiency virus 1; assay: Antiviral activity against HIV1 with RT K101E mutation by cytopathic cell killing assay; format: functional, organism-based
[8] = system: Human immunodeficiency virus 1; assay: Antiviral activity against HIV1 with RT K103N mutation by cytopathic cell killing assay; format: functional, organism-based
[9] = system: Human immunodeficiency virus 1; assay: Antiviral activity against HIV1 with RT V108I mutation by cytopathic cell killing assay; format: functional, organism-based
[10] = system: Human immunodeficiency virus 1; assay: Antiviral activity against HIV1 with RT Y181C mutation by cytopathic cell killing assay; format: functional, organism-based
[11] = system: Human immunodeficiency virus 1; assay: Antiviral activity against HIV1 with RT Y188C mutation by cytopathic cell killing assay; format: functional, organism-based
[12] = system: Human immunodeficiency virus 1; assay: Antiviral activity against HIV1 with RT V106A mutation by cytopathic cell killing assay; format: functional, organism-based

SMILES	inhibition [1]	CC50 [2]	EC50 [3]	IC50 [4]	EC50 [5]	EC50 [6]	EC50 [7]	EC50 [8]	EC50 [9]	EC50 [10]	other results
Fc1cccc(F)c1Cn1c(-c2c(F)cccc2F)nc2cc(Br)ccc21	43%										
Fc1cccc(F)c1Cn1c(-c2c(F)cccc2F)nc2cc(Cl)ccc21	48%										
O=[N+]([O-])c1cccc2c1nc(-c1c(F)cccc1F)n2Cc1c(F)cccc1F		30100 nM	2400 nM	1880 nM							
OCc1cccc2c1nc(-c1c(F)cccc1F)n2Cc1c(F)cccc1F		58100 nM	23 nM		48 nM	20 nM	5000 nM	13600 nM	23 nM	720 nM	EC50 [11]: 170 nM; EC50 [12]: 5900 nM
COC(=O)c1cccc2c1nc(-c1c(F)cccc1F)n2Cc1c(F)cccc1F		57700 nM		158000 nM							Activity [3]: inactive
Cc1ccnc2c1NC(=O)c1cccnc1N2C1CC1 [NEVIRAPINE]			35 nM		100 nM	720 nM	1100 nM	1090 nM	200 nM	4900 nM	EC50 [11]: 100 nM; EC50 [12]: 2360 nM
Cc1cccc2c1nc(-c1c(F)cccc1F)n2Cc1c(F)cccc1F	71%	> 100000 nM	440 nM	200 nM	500 nM	300 nM	16700 nM	8100 nM	2800 nM	6000 nM	EC50 [11]: 2300 nM
N#Cc1cccc2c1nc(-c1c(F)cccc1F)n2Cc1c(F)cccc1F		26700 nM	430 nM								
NCc1cccc2c1nc(-c1c(F)cccc1F)n2Cc1c(F)cccc1F		49300 nM	37 nM		1360 nM		1490 nM	> 50000 nM	2510 nM	12800 nM	EC50 [11]: 11600 nM; EC50 [12]: 9230 nM
Nc1cccc2c1nc(-c1c(F)cccc1F)n2Cc1c(F)cccc1F		26300 nM	460 nM	280 nM	400 nM	1200 nM	> 20000 nM	3100 nM	3300 nM	9200 nM	EC50 [11]: 2000 nM
CC(C)c1cccc2c1nc(-c1c(F)cccc1F)n2Cc1c(F)cccc1F		27000 nM	6340 nM								
Cc1ccc2nc(-c3c(F)cccc3F)n(Cc3c(F)cccc3F)c2c1	42%										
CN(C)C(=O)c1cccc2c1nc(-c1c(F)cccc1F)n2Cc1c(F)cccc1F		80100 nM									Activity [3]: inactive
Fc1cccc(F)c1Cn1c(-c2c(F)cccc2F)nc2c(CCl)cccc21		13400 nM	180 nM		160 nM	80 nM	460 nM	3340 nM	210 nM	2380 nM	EC50 [11]: 570 nM; EC50 [12]: 4700 nM
CC(=O)Nc1cccc2c1nc(-c1c(F)cccc1F)n2Cc1c(F)cccc1F		39300 nM	1480 nM	54700 nM	1970 nM	3250 nM		> 100000 nM		> 100000 nM	
CCc1cccc2c1nc(-c1c(F)cccc1F)n2Cc1c(F)cccc1F		26100 nM	820 nM	17500 nM	900 nM	2480 nM	> 50000 nM	> 50000 nM	> 50000 nM	7180 nM	
CN(C)c1cccc2c1nc(-c1c(F)cccc1F)n2Cc1c(F)cccc1F		> 100000 nM	2370 nM	40000 nM							
O=C(O)c1cccc2c1nc(-c1c(F)cccc1F)n2Cc1c(F)cccc1F		23500 nM									Activity [3]: inactive
[N-]=[N+]=NCc1cccc2c1nc(-c1c(F)cccc1F)n2Cc1c(F)cccc1F		> 100000 nM	45 nM		45 nM	80 nM	600 nM	1480 nM	26 nM	280 nM	EC50 [11]: 220 nM; EC50 [12]: 610 nM
Fc1cccc(F)c1Cn1c(-c2c(F)cccc2F)nc2c(Cl)cccc21	75%	30400 nM	440 nM	2630 nM	500 nM	300 nM	> 20000 nM	10200 nM	3200 nM	8400 nM	EC50 [11]: 3400 nM

SMILES	inhibition [1]	CC50 [2]	EC50 [3]	IC50 [4]	EC50 [5]	EC50 [6]	EC50 [7]	EC50 [8]	EC50 [9]	EC50 [10]	other results
CC(=O)NCc1cccc2c1nc(-c1c(F)cccc1F)n2Cc1c(F)cccc1F		20800 nM									Activity [3]: inactive
CC(=O)N(C)Cc1cccc2c1nc(-c1c(F)cccc1F)n2Cc1c(F)cccc1F		20600 nM	580 nM								
Cc1ccc2c(nc(-c3c(F)cccc3F)n2Cc2c(F)cccc2F)c1C	26%										
Cc1cc(C)c2nc(-c3c(F)cccc3F)n(Cc3c(F)cccc3F)c2c1	37%										
Fc1cccc(F)c1Cn1c(-c2c(F)cccc2F)nc2ccc(Cl)cc21	69%										
Oc1cccc2c1nc(-c1c(F)cccc1F)n2Cc1c(F)cccc1F		> 100000 nM	650 nM								
O=[N+]([O-])c1ccc2c(c1)nc(-c1c(F)cccc1F)n2Cc1c(F)cccc1F	30%										
CC(=O)OCc1cccc2c1nc(-c1c(F)cccc1F)n2Cc1c(F)cccc1F		55800 nM	59 nM		62 nM	68 nM	25 nM	27 nM	13 nM	2320 nM	EC50 [11]: 33 nM; EC50 [12]: 4500 nM
Cc1cccc2nc(-c3c(F)cccc3F)n(Cc3c(F)cccc3F)c12	1%										
CNc1cccc2c1nc(-c1c(F)cccc1F)n2Cc1c(F)cccc1F		27200 nM	1700 nM	4940 nM							
Fc1cccc(F)c1Cn1c(-c2c(F)cccc2F)nc2c(Br)cccc21	78%	24500 nM	370 nM	1610 nM	500 nM	500 nM	> 20000 nM	> 20000 nM	4200 nM	10700 nM	EC50 [11]: 3700 nM
N#CCc1cccc2c1nc(-c1c(F)cccc1F)n2Cc1c(F)cccc1F			60 nM		60 nM			4200 nM		2200 nM	
Fc1cccc(F)c1Cn1c(-c2c(F)cccc2F)nc2ccccc21	50%	18800 nM	1700 nM	110 nM							
NC(=O)c1cccc2c1nc(-c1c(F)cccc1F)n2Cc1c(F)cccc1F		> 100000 nM	4900 nM								
COCc1cccc2c1nc(-c1c(F)cccc1F)n2Cc1c(F)cccc1F			60 nM								
Cc1ccc2c(c1)nc(-c1c(F)cccc1F)n2Cc1c(F)cccc1F	22%										
N=C(NO)c1cccc2c1nc(-c1c(F)cccc1F)n2Cc1c(F)cccc1F		23100 nM	190 nM								
COc1cccc2c1nc(-c1c(F)cccc1F)n2Cc1c(F)cccc1F		44300 nM	60 nM	7.3 nM	60 nM	160 nM	2820 nM	> 50000 nM	2820 nM	260 nM	
O=Cc1cccc2c1nc(-c1c(F)cccc1F)n2Cc1c(F)cccc1F		820 nM	120 nM								
